Laboratory results published in ChEMBL document CHEMBL1154300, “Monoterpenoid indole alkaloids from Alstonia yunnanensis” (J Nat Prod, 2009).

Tests used:
[1] = biological target: Prostaglandin G/H synthase 1 (Homo sapiens) (UniProt P23219); conditions: at 100 µM
HL-60 = experiment: Cytotoxicity against human HL60 cells after 48 hrs by MTT assay; format: functional, cell-based; conditions: HL-60, 48 h
[2] = biological target: T1, Polyunsaturated fatty acid 5-lipoxygenase (Homo sapiens) (UniProt P09917); experiment: Inhibition of 5-LOX at 100 uM after 5 mins
T1 sequence (whole entry): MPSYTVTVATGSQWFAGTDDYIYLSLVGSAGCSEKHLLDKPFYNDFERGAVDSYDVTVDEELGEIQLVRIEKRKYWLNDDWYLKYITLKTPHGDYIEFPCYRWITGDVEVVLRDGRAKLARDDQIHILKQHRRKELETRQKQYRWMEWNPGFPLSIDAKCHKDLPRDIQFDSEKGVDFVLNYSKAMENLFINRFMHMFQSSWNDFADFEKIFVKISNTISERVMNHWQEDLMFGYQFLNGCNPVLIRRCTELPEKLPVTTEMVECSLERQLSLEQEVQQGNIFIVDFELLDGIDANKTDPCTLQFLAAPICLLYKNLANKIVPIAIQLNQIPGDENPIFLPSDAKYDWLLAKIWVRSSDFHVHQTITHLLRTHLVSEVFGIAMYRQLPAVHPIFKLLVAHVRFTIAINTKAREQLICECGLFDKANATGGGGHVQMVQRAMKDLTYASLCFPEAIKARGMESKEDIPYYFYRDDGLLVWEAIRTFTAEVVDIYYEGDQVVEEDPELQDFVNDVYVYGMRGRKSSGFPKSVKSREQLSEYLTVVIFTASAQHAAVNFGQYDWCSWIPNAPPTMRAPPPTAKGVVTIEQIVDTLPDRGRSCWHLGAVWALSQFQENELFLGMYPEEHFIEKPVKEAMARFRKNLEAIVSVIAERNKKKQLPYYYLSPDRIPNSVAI
In short: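 Tested in an anti-inflammatory panel against Cox-1, Cox-2 and 5-Lox.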

PANC-1 = experiment: Cytotoxicity against human PANC1 cells after 48 hrs by MTT assay; format: functional, cell-based; conditions: PANC-1, 48 h

Sequence of Prostaglandin G/H synthase 1 (Homo sapiens) (P23219 whole entry): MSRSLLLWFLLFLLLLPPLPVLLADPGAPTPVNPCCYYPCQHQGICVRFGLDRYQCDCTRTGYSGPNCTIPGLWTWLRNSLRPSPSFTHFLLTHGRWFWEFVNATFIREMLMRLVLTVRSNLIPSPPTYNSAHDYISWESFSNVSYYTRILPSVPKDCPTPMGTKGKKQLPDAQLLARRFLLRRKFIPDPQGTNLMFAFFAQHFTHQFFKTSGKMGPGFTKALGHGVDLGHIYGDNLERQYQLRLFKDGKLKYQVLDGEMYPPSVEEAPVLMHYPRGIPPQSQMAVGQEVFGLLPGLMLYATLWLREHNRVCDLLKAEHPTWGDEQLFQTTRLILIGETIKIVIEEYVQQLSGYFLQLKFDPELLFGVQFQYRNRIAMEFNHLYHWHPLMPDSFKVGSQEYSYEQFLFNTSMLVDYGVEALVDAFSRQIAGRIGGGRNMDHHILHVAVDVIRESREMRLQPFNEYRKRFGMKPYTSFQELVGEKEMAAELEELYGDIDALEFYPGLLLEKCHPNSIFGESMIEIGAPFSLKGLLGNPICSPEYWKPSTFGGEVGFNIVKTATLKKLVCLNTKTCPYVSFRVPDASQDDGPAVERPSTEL

| SMILES | inhibition [1] [%] | IC50 (HL-60) [µM] | inhibition [2] [%] | IC50 (PANC-1) [µM] |
| --- | --- | --- | --- | --- |
| CC[C@@]12CC(C(=O)OC)=C3Nc4cc(OC)ccc4[C@@]34CCN(C(=O)[C@@H]3O[C@@H]31)[C@@H]24 [ALSTOYUNINE G] | 37.2 | > 40 | < 0 | > 40 |
| CO[C@@H]1O[C@@H](O)[C@@H]2C3C[C@H]4c5[nH]c6ccccc6c5C[C@@H]2N4[C@@H](C)[C@H]31 [ALSTOYUNINE A] | 27.8 | > 40 | 38.4 | > 40 |
| CC(=O)OC1C2C3C[C@H]4C5=[N+](C)c6ccccc6[C@]51C[C@@H]2[N+]4([O-])[C@@H](C)[C@@H]3C(=O)[O-] (some centres not stated) | 45 | > 40 | < 0 | > 40 |
| CO[C@@H]1O[C@@H](O)[C@H]2C3C[C@H]4c5[nH]c6ccccc6c5C[C@@H]([C@@H]31)N4[C@H]2C [ALSTOYUNINE B] | 26.8 | > 40 | 33.5 | > 40 |
| COC(C)[C@H]1C2C[C@H]3C4=Nc5ccccc5[C@]45C[C@@H](C2C5OC(C)=O)N3[C@@H]1O (some centres not stated) [ALSTOYUNINE F] | 39.8 | 3.89 | 61.8 | 21.7 |
| CC[C@@]12CC(C(=O)OC)=C3Nc4cc(OC)ccc4[C@@]34CCN(C[C@@H](Cl)[C@@H]1O)[C@@H]24 [ALSTOYUNINE H] | < 0 | > 40 | 0.84 | > 40 |
| C/C=C1/C[N+]2([O-])[C@H]3CC1C1C(OC(C)=O)[C@@]4(C[C@@H]12)C3=Nc1ccccc14 (some centres not stated) [ALSTOYUNINE E] | 41.8 | > 40 | 77.2 | > 40 |
| CC(=O)OC1C2C3C[C@H]4C5=[N+]([O-])c6ccccc6[C@]51C[C@@H]2[N+]4([O-])[C@@H](C)[C@@H]3C(=O)O (some centres not stated) [ALSTOYUNINE D] | 39.3 | > 40 | < 0 | > 40 |
